{"source": "ChEMBL document CHEMBL1133638", "about": "“Synthesis and biological activity of a novel 11a-homo (cyclohexyl) prostaglandin” (J Med Chem, 2000)", "key": {"[1]": {"assay": "Evaluated for its concentration at which 50% of maximal stimulation of phosphoinositide turnover was observed", "type": "functional, Mus musculus", "outline": "(§1)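 Swiss 3T3 mouse fibroblasts with FP receptors, confluent, labelled 24-30 h at 37 °C with 1.0-1.5 μCi [3H]-myo-inositol in DMEM. Rinsed into DMEM/F-12 with 10 mM LiCl, then agonist or solvent for 60 min at 37 °C, triplicate. Stopped with ice-cold 0.1 M formic acid. Total [3H]IPs isolated on anion-exchange resin and counted.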"}, "Mus musculus [2]": {"organism": "Mus musculus", "assay": "Evaluated for percent maximum response relative to cloprostenol (n=2)", "type": "functional", "outline": "as §1"}, "Mus musculus [3]": {"organism": "Mus musculus", "assay": "Evaluated for percent maximum response relative to cloprostenol (n=11)", "type": "functional", "outline": "as §1"}, "Mus musculus [4]": {"organism": "Mus musculus", "assay": "Evaluated for percent maximum response relative to cloprostenol (n = 105)", "type": "functional", "outline": "as §1"}}, "data": [{"molecule": "O=C(O)CCC/C=C\\C[C@@H]1[C@@H](/C=C/[C@H](O)COc2cccc(Cl)c2)[C@H](O)CC[C@@H]1O", "values": [{"measurement": "EC50", "setting": "[1]", "result": 2750, "unit": "nM"}, {"measurement": "Max response", "setting": "Mus musculus [2]", "result": 50, "unit": "%"}]}, {"molecule": "O=C(O)CCC/C=C\\C[C@@H]1[C@@H](/C=C/[C@@H](O)COc2cccc(Cl)c2)[C@H](O)CC[C@@H]1O", "values": [{"measurement": "EC50", "setting": "[1]", "result": 319, "unit": "nM"}, {"measurement": "Max response", "setting": "Mus musculus [2]", "result": 72, "unit": "%"}]}, {"molecule": "CCCCC[C@H](O)/C=C/[C@@H]1[C@@H](C/C=C\\CCCC(=O)O)[C@@H](O)C[C@H]1O", "note": "[DINOPROST]", "values": [{"measurement": "EC50", "setting": "[1]", "result": 23, "unit": "nM"}, {"measurement": "Max response", "setting": "Mus musculus [3]", "result": 91, "unit": "%"}]}, {"molecule": "O=C(O)CCC/C=C\\CC1C(O)CC(O)C1/C=C/C(O)COc1cccc(Cl)c1", "note": "(stereo not drawn) [CLOPROSTENOL]", "values": [{"measurement": "EC50", "setting": "[1]", "result": 1, "unit": "nM"}, {"measurement": "Max response", "setting": "Mus musculus [4]", "result": 100, "unit": "%"}]}]}
